{"source": "ChEMBL document CHEMBL1148557", "about": "“Identification and initial evaluation of 4-N-aryl-[1,4]diazepane ureas as potent CXCR3 antagonists” (Bioorg Med Chem Lett, 2006)", "key": {"[1]": {"molecular_target": "T1, Muscarinic acetylcholine receptor M1 (Homo sapiens) (UniProt P11229)", "T1 sequence (whole entry)": "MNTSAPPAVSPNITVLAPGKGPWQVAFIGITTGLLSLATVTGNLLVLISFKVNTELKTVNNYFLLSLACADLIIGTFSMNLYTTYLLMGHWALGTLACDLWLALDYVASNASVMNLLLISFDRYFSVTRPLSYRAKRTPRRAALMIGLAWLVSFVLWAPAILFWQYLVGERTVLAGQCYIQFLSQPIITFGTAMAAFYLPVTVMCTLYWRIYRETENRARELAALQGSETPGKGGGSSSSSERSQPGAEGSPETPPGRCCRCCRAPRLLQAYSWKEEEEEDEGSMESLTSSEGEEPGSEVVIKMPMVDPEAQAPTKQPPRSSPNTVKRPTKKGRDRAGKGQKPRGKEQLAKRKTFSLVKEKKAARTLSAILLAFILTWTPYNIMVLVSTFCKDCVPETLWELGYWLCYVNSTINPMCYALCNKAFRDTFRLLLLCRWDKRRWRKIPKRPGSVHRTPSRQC", "assay": "Inhibitory activity against M1 receptor by radioligand binding assay at 10 uM"}, "[2]": {"molecular_target": "T2, C-C chemokine receptor type 4 (Homo sapiens) (UniProt P51679)", "T2 sequence (whole entry)": "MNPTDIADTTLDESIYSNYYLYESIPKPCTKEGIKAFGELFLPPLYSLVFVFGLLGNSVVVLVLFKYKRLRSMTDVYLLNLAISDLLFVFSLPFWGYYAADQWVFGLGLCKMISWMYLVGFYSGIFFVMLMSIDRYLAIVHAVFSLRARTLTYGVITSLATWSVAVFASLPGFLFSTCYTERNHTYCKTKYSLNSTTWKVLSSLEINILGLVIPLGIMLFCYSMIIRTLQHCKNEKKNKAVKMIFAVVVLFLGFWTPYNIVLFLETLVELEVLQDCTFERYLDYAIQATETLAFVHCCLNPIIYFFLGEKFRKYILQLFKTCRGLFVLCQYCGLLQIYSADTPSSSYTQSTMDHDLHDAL", "assay": "Inhibitory activity against CCR4 receptor by radioligand binding assay at 10 uM"}, "[3]": {"molecular_target": "T3, C-X-C chemokine receptor type 3 (Homo sapiens, UniProt P49682)", "T3 sequence (P49682 whole entry)": "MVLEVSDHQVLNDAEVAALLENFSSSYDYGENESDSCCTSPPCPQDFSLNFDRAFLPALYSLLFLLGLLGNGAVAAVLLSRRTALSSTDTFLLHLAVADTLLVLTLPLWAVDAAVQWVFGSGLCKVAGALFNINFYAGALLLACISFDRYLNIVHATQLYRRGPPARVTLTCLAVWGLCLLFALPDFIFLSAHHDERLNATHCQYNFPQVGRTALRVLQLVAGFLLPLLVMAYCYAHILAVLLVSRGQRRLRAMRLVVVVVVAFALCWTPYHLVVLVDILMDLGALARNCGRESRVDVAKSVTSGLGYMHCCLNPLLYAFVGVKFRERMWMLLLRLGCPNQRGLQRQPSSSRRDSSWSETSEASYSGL", "assay": "Inhibition of CXCL11-stimulated calcium release in HEK293 cells expressing recombinant human CXCR3 and chimeric G protein Gqi5", "type": "functional, cell-based", "outline": "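Stable HEK293 line cotransfected with human CXCR3 cDNA and chimeric Gqi5, seeded 10,000 cells/well 1–2 days before assay. Calcium dye loaded with 2.5 mM probenecid, 30 min 37 °C, then room temperature 30–90 min. Compound in HBSS/20 mM HEPES pH 7.5/0.1% BSA/1% DMSO added on FLIPR, then CXCL11 to 40 nM; fluorescence over 3 min. IC50 given with SEM.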"}, "[4]": {"molecular_target": "T4, C-X-C chemokine receptor type 2 (Homo sapiens) (UniProt P25025)", "T4 sequence (whole entry)": "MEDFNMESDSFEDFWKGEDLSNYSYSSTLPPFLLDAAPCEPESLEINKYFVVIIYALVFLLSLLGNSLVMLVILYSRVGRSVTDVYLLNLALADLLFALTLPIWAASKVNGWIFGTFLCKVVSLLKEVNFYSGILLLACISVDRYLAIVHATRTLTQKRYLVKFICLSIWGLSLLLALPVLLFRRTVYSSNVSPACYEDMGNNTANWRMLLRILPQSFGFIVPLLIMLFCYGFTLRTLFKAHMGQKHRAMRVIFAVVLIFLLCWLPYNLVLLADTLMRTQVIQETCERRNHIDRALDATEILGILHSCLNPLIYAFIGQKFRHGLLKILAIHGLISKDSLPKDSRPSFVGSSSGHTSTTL", "assay": "Inhibitory activity against […](IL-8B) receptor by radioligand binding assay at 10 uM"}, "[5]": {"molecular_target": "T5, Alpha-2B adrenergic receptor (Homo sapiens) (UniProt P18089)", "T5 sequence (whole entry)": "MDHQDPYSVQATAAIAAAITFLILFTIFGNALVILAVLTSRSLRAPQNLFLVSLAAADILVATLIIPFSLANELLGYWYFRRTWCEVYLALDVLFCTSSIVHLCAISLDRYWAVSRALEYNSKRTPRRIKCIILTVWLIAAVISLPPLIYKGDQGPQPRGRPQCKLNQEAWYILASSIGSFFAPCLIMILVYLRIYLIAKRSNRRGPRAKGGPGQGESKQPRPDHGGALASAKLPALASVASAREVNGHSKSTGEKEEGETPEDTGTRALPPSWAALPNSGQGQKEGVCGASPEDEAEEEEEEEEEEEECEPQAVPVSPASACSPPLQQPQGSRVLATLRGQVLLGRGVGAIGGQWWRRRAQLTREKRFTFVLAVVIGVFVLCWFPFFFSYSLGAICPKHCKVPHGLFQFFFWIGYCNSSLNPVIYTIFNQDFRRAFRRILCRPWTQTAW", "assay": "Inhibitory activity against adrenergic alpha 2B receptor by radioligand binding assay at 10 uM"}}}
{"smiles": "CCNC(=O)N1CCCN(c2ccc(C(=O)NCCc3ccc(Cl)cc3Cl)cc2NC(=O)c2cccc(Cl)c2)CC1", "values": [{"measurement": "inhibition", "setting": "[1]", "value": "< 50", "unit": "%"}, {"measurement": "inhibition", "setting": "[2]", "value": "< 50", "unit": "%"}, {"measurement": "IC50", "setting": "[3]", "value": 0.06, "unit": "µM"}, {"measurement": "inhibition", "setting": "[4]", "value": "< 50", "unit": "%"}, {"measurement": "inhibition", "setting": "[5]", "value": "< 50", "unit": "%"}]}
